Test [1] addresses T1, Retinoic acid receptor RXR-alpha (Homo sapiens, UniProt P19793).
T1 sequence (P19793 whole entry): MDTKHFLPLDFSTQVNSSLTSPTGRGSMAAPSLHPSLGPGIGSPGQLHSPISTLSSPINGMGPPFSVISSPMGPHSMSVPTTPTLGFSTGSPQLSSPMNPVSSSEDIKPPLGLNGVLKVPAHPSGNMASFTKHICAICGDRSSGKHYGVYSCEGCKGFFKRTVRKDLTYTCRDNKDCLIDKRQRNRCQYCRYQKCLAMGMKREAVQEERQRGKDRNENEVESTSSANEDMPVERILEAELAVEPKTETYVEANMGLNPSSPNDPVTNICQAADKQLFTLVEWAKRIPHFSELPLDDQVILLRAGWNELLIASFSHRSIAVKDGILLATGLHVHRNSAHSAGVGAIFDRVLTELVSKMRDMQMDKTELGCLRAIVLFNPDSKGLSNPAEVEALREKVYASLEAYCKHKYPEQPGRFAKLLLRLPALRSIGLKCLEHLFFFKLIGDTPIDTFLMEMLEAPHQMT
In words: Displacement of [3H]-9-cis-RA from human GST-tagged N-terminal truncated RXRalpha after 1 hr by liquid scintillation counting. Put shortly:
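GST-tagged human RXRα-LBD (223–462) preincubated with unlabeled 9-cis-RA or test compound at varied concentrations in binding buffer (0.15 M KCl, 10 mM Tris·HCl pH 7.4, 8% glycerol, 0.5% CHAPS), 4°C, 1 h; [3H]-9-cis-RA then added to 7.5 nM final, overnight at 4°C. Receptor captured on glutathione sepharose beads; bound radioligand counted by liquid scintillation.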
In general terms: Displacement assays read how much labelled ligand stays bound in the presence of the test substance.

The target of test [2] is T1, Retinoic acid receptor RXR-alpha. Kind of test: Displacement of [3H]-9-cis-RA from RXRalpha (unknown origin) by liquid scintillation counting.
The subject of test [3] is ZR-75-1. Kind of test: Induction of apoptosis in human ZR75-1 cells assessed as PARP cleavage at 30 uM after 6 hrs by Western blot analysis. It counts as functional, cell-based. The essentials: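 ZR-75-1 cells (RPMI1640, 10% FBS) treated with vehicle or 30 μM compound for 6 hr. Lysates run on 10% SDS-PAGE, blotted to PVDF and probed with anti-PARP (1:3000) for cleavage, ECL detection.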

The target of test [4] is T2, Retinoic acid receptor RXR-alpha (Homo sapiens) (UniProt P19793).
T2 sequence (whole entry): T1 sequence (P19793 whole entry)
Kind of test: Antagonist activity at RXRalpha (unknown origin) expressed in HCT116 cells assessed as inhibition of 9-cis-RA-induced galactosidase activity after 12 hrs by gal4 reporter gene assay. As to conditions: HCT-116, in the assay text read “luciferase activity” for “galactosidase activity”. Format: cell-based. The essentials:
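GAL4-RXRα-LBD transactivation in HCT-116 cells: cells transfected for 24 hr with pG5 luciferase reporter (50 ng/well) plus pGAL4-RXRα-LBD vector (50 ng/well), then exposed to 9-cis-RA (10^-7 M) together with varied compound concentrations for 12 hr. Luciferase read by dual-luciferase assay. Cells grown in DMEM with 10% FBS, 37°C, 5% CO2.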
Background: A reporter such as luciferase makes a cellular process visible.

The target of test [5] is T2, Retinoic acid receptor RXR-alpha (Homo sapiens). In words: Inhibition of RXRalpha in human HCT116 cells assessed as inhibition of TNFalpha-induced Akt phosphorylation. As to conditions: HCT-116. Format: cell-based.
In another test the test system is HCT-116. In words: Induction of apoptosis in human HCT116 cells assessed as increase in TNFalpha-induced PARP cleavage at 40 uM after 4 hrs by Western blot analysis. It counts as functional, cell-based. Background: A western blot detects proteins with antibodies after separation by electrophoresis.
Test [6] has as its target T2, Retinoic acid receptor RXR-alpha (Homo sapiens). Kind of test: Inhibition of RXRalpha in human A549 cells assessed as inhibition of TNFalpha-induced Akt phosphorylation at 30 uM incubated for 1 hr prior to TNFalpha-induction measured after 30 mins by Western blot analysis. It counts as cell-based. Put shortly: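 A549 cells (DMEM, 10% FBS) pretreated 1 hr with 30 μM compound, then TNFα (10 ng/mL) for 30 min. Phospho-AKT (1:1000) and total AKT (1:1000) immunoblotted after 10% SDS-PAGE, with ECL detection.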

The target is the same in test [7]. In words: Inhibition of RXRalpha in human HepG2 cells assessed as inhibition of TNFalpha-induced Akt phosphorylation. Format: cell-based.
The next test relates to PC-3. Kind of test: Cytotoxicity against human PC3 cells after 24 hrs by MTT assay. Format: functional, cell-based. Put shortly: (§1)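 Cells in RPMI1640 with 10% FBS (37°C, 5% CO2) treated with various concentrations for 24 hr in 96-well format. MTT at 2 mg/mL added for 4 hr at 37°C, formazan dissolved in DMSO, absorbance read at 570 nm for viability.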
Test [8] deals with ZR-75-1. Kind of test: Cytotoxicity against human ZR75-1 cells after 24 hrs by MTT assay. It counts as functional, cell-based. Put shortly: as §1
Another test has as its system HeLa. Kind of test: Decrease in TNFalpha-induced Akt phosphorylation in RXRalpha-knockdown human HeLa cells at 20 uM incubated for 1 hr prior to TNFalpha-induction measured after 30 mins by Western blot analysis. It counts as functional, cell-based.

Structures are written as SMILES. pIC50: −log10 of the molar value. Activity calls are given as the source filed them. The calls are words filed in the database; no cut-off is given here.

As usually defined, the pIC50 is the IC50 on a negative log10 scale, so that one unit is a factor of ten. Low readings indicate a high IC50, high ones a low IC50. In turn, `CC1=C(CC(=O)O)c2cc(C)ccc2/C1=C\c1ccc(C(C)C)cc1` showed a negative-log IC50 (pIC50) in [1] of at most 4.00.

Turning to `CC(C)CC1=C(CC(=O)O)c2cc(F)ccc2/C1=C\c1ccc(C(C)C)cc1`, the pIC50 in test [1] was 5.50.

In turn, `CCOc1ccc2c(c1)C(CC(=O)O)=C(C)/C2=C/c1ccc(C(C)C)cc1` had a negative logarithm of the IC50 (pIC50) in [1] of 5.51.

`COc1ccc2c(c1)C(CC(=O)O)=C(C)/C2=C/c1ccc(C(C)C)cc1`: the pIC50 in test [1] was at most 4.00.

`CC1=C(CC(=O)O)c2cc(Cl)ccc2/C1=C\c1ccc(C(C)C)cc1`: the pIC50 in test [1] is at most 4.00.

In turn, `CCOc1ccc(/C=C2/C(C)=C(CC(=O)O)c3cc(F)ccc32)cc1` had a pIC50 in test [1] of at most 4.00.

As to `CC1=C(CC(=O)O)c2cc(F)ccc2/C1=C\c1ccc(-c2ccccn2)cc1`, the pIC50 in test [1] is at most 4.00.

Take `CC1=C(CC(=O)O)c2cc(F)ccc2/C1=C\c1ccc(C(C)C)cc1`: the pIC50 in test [2] is 5.62. Besides, the result with ZR-75-1 [3] and with HCT-116 was Active. Moreover, in test [4], the inhibition entry was “Dose-dependent effect”. Besides, the inhibition entry in test [5], in test [6] and in [7] was “Active” in each case.

For `CC1=C(CC(N)=O)c2cc(F)ccc2/C1=C\c1ccc(C(C)C)cc1`, in test [1], the pIC50 is at most 4.00.

With `CCc1ccc2c(c1)C(CC(=O)O)=C(C)/C2=C/c1ccc(C(C)C)cc1`, the pIC50 in test [1] is at most 4.00.

Compound `CCC1=C(CC(=O)O)c2cc(F)ccc2/C1=C\c1ccc(C(C)C)cc1` had a pIC50 in test [1] of 5.20.

In test [1], `CC1=C(CC(=O)O)c2cc(F)ccc2/C1=C\c1cccc(C(F)(F)F)c1` gave a pIC50 of 5.08.

Turning to `CC1=C(CC(N)=O)c2cc(F)ccc2/C1=C/c1ccc(C(C)C)cc1`, in [1], the pIC50 is at most 4.00.

In turn, `COc1cccc(/C=C2/C(C)=C(CC(=O)O)c3cc(F)ccc32)c1` gave a pIC50 in test [1] of at most 4.00.

Take `CC1=C(CC(=O)O)c2cc(F)ccc2/C1=C\c1ccc([S+](C)[O-])cc1` (stereo unspecified): the pIC50 in test [2] is 4.08. Further, the outcome in the test on ZR-75-1 [3] and with HCT-116 was Active.

Turning to `CC1=C(CC(=O)O)c2cc(F)ccc2/C1=C\c1ccc(C(F)(F)F)cc1`, the pIC50 in test [1] was 5.33.

`CC1=C(CC(=O)O)c2ccccc2/C1=C\c1ccc(C(C)C)cc1` showed a pIC50 in test [1] of at most 4.00.

As to `CC1=C(CC(=O)O)c2cc(F)ccc2/C1=C\c1ccc(N(C)C)cc1`, in [1], the pIC50 was at most 4.00.

Compound `CC1=C(CCC(=O)O)c2cc(F)ccc2/C1=C\c1ccc(C(C)C)cc1` gave a pIC50 in test [1] of 5.24.

Consider `CC(C)c1ccc(/C=C2\C=C(CC(=O)O)c3cc(F)ccc32)cc1`, for which the Activity entry with PC-3 and in the test on ZR-75-1 [8] was “Dose-dependent effect” in each case. For the same compound, the pIC50 in test [1] is 5.80. Besides, the result in the test on ZR-75-1 [3] and with HCT-116 was Active. Besides, the outcome in the test with HeLa was inactive.

`CC1=C(CC(=O)O)c2cc(F)ccc2/C1=C\c1ccccc1` showed a pIC50 in test [1] of 4.97.

In [1], `CC(=O)Nc1ccc(/C=C2/C(C)=C(CC(=O)O)c3cc(F)ccc32)cc1` showed a pIC50 of at most 4.00.

Regarding `COc1ccc(/C=C2/C(C)=C(CC(=O)O)c3cc(F)ccc32)cc1`, the pIC50 in test [1] is at most 4.00.

With `CC1=C(CC(=O)O)c2cc(F)ccc2/C1=C\c1ccc(C(C)(C)C)cc1`, in test [1], the pIC50 is at most 4.00.

In the case of `CC1=C(CC(=O)O)c2cc(F)ccc2/C1=C\c1ccc(C#N)cc1`, the pIC50 in [1] was at most 4.00.

Compound `CC1=C(CC(=O)O)c2cc(C(C)C)ccc2/C1=C\c1ccc(C(C)C)cc1` gave a pIC50 in [1] of at most 4.00.

`CC1=C(CC(=O)O)c2cc(F)ccc2/C1=C\c1cccc(C#N)c1` gave a pIC50 in test [1] of at most 4.00.

Take `CC1=C(CCC#N)c2cc(F)ccc2/C1=C\c1ccc(C(C)C)cc1`: the pIC50 in test [1] is at most 4.00.

The values above are taken from ChEMBL document CHEMBL2331313, “Synthesis and SAR study of modulators inhibiting tRXRα-dependent AKT activation” (Eur J Med Chem, 2013).
